The results in this text go back to ChEMBL document CHEMBL4602616, “Design, synthesis and biological evaluation of novel indole-based oxalamide and aminoacetamide derivatives as tubulin polymerization inhibitors” (Bioorg Med Chem Lett, 2020).

Activity calls are given as the source filed them. No cut-off for these calls is given here. Some results are limits rather than exact numbers.

In experiment [1] the test system is HeLa. As to the kind of experiment: Antiproliferative activity against human HeLa cells assessed as reduction in cell growth after 48 hrs by MTT assay. The experiment is classed as functional, cell-based. (In general: Formazan colour is commonly taken as a measure of viable cells.)
Experiment [2] concerns HCT-116. As to the kind of experiment: Antiproliferative activity against human HCT116 cells assessed as reduction in cell viability. The experiment is classed as functional, cell-based.
In experiment [3] the test system is HeLa. As to the kind of experiment: Induction of cell cycle arrest in human HeLa cells assessed as accumulation at S phase at 7.5 uM after 24 hrs by PI staining based flow cytometric analysis (reference value: 18.38%). Type of experiment: functional. On the technique in general: Flow cytometry measures light scatter and fluorescence of single cells or particles in a stream.

Experiment [4] relates to HeLa. In words: Induction of cell cycle arrest in human HeLa cells assessed as accumulation at G0/G1 phase at 30 uM after 24 hrs by PI staining based flow cytometric analysis (reference value: 69.86%). Type of experiment: functional.
The subject of experiment [5] is HeLa. In words: Induction of cell cycle arrest in human HeLa cells assessed as accumulation at S phase at 30 uM after 24 hrs by PI staining based flow cytometric analysis (reference value: 18.38%). The experiment is classed as functional.
Experiment [6] concerns HeLa. In words: Induction of cell cycle arrest in human HeLa cells assessed as accumulation at G2/M phase at 7.5 uM after 24 hrs by PI staining based flow cytometric analysis (reference value: 11.76%). The experiment is classed as functional.
The subject of experiment [7] is HeLa. As to the kind of experiment: Induction of cell cycle arrest in human HeLa cells assessed as accumulation at S phase at 15 uM after 24 hrs by PI staining based flow cytometric analysis (reference value: 18.38%). The experiment is classed as functional.
Experiment [8] deals with HeLa. In words: Induction of cell cycle arrest in human HeLa cells assessed as debris content at 7.5 uM after 24 hrs by PI staining based flow cytometric analysis (reference value: 0.05%). The experiment is classed as functional.
Experiment [9] concerns the target T1, Tubulin (Homo sapiens) (UniProt P68371+Q9H4B7+P0DPH7+P68366+Q13509+Q71U36+P04350+Q3ZCM7+P07437+P68363+Q9BQE3+Q6PEY2+Q13885+Q9BVA1+Q9BUF5). In words: Inhibition of tubulin polymerization in human HeLa cells assessed as microtubule spindle shrinkage around nucleus at 15 to 30 uM after 12 hrs by immunofluorescence based confocal microscopy. The experiment is classed as cell-based. In a few lines: (§1)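 HeLa cells grown on glass coverslips, incubated with compound at 15 or 30 μM for 12 h, then fixed; α- and β-tubulin visualized by immunocytochemistry and confocal microscopy, compared with untreated cells.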

The target of experiment [10] is T1, Tubulin (Homo sapiens). As to the kind of experiment: Inhibition of tubulin polymerization (unknown origin) at 10 uM relative to control. The experiment is classed as protein-complex assay. In outline:
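In vitro tubulin polymerization measured with compounds at a final concentration of 10 μM; result given as percent inhibition.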

Experiment [11] relates to HeLa. In words: Induction of cell cycle arrest in human HeLa cells assessed as accumulation at G0/G1 phase at 15 uM after 24 hrs by PI staining based flow cytometric analysis (reference value: 69.86%). Type of experiment: functional.
For experiment [12], the system named is PC-3. In words: Antiproliferative activity against human PC3 cells assessed as reduction in cell viability. The experiment is classed as functional, cell-based.
The test system of experiment [13] is HeLa. As to the kind of experiment: Induction of cell cycle arrest in human HeLa cells assessed as accumulation at G2/M phase at 30 uM after 24 hrs by PI staining based flow cytometric analysis (reference value: 11.76%). The experiment is classed as functional.
The test system of experiment [14] is HeLa. In words: Induction of cell cycle arrest in human HeLa cells assessed as debris content at 15 uM after 24 hrs by PI staining based flow cytometric analysis (reference value: 0.05%). The experiment is classed as functional.
Experiment [15] relates to HeLa. In words: Induction of cell cycle arrest in human HeLa cells assessed as debris content at 30 uM after 24 hrs by PI staining based flow cytometric analysis (reference value: 0.05%). Type of experiment: functional.
The subject of experiment [16] is HeLa. As to the kind of experiment: Induction of cell cycle arrest in human HeLa cells assessed as accumulation of cells at G2/M phase after 24 hrs by PI-staining based flow cytometric analysis. Type of experiment: functional.
Experiment [17] has as its target T1, Tubulin (Homo sapiens). In words: Inhibition of tubulin polymerization in human HeLa cells assessed as disruption of alpha tubulin at 15 to 30 uM after 12 hrs by immunofluorescence based confocal microscopy. The experiment is classed as cell-based. In a few lines:
as §1

Experiment [18] concerns HeLa. In words: Induction of cell cycle arrest in human HeLa cells assessed as accumulation at G2/M phase at 15 uM after 24 hrs by PI staining based flow cytometric analysis (reference value: 11.76%). The experiment is classed as functional.
Experiment [19] addresses T1, Tubulin (Homo sapiens). As to the kind of experiment: Inhibition of tubulin polymerization in human HeLa cells assessed as cell membrane rounding at 15 to 30 uM after 12 hrs by immunofluorescence based confocal microscopy. In a few lines:
as §1

Experiment [20] deals with HeLa. In words: Induction of cell cycle arrest in human HeLa cells assessed as accumulation at G0/G1 phase at 7.5 uM after 24 hrs by PI staining based flow cytometric analysis (reference value: 69.86%). Type of experiment: functional.
For experiment [21], the target named is T1, Tubulin (Homo sapiens). In words: Inhibition of tubulin polymerization in human HeLa cells assessed as disruption of beta tubulin at 15 to 30 uM after 12 hrs by immunofluorescence based confocal microscopy. The experiment is classed as cell-based. In outline:
as §1

In experiment [22] the test system is HeLa. As to the kind of experiment: Antiproliferative activity against human HeLa cells assessed as reduction in cell viability. The experiment is classed as functional, cell-based.

In the case of `COc1ccc(C(=O)c2[nH]c3cc(Cl)ccc3c2NC(=O)CNc2cc(OC)c(OC)c(OC)c2)cc1`, the IC50 – broadly, the concentration at which inhibition is half-maximal – in [1] is above 100 µM.

As to `Cc1ccc2c(NC(=O)C(=O)Nc3ccncc3)c(C(=O)C3CC3)[nH]c2c1`, the IC50 in experiment [1] is above 100 µM.

Consider `COc1ccc(C(=O)c2[nH]c3ccccc3c2NC(=O)CNc2ccccc2C)cc1`, for which the half-maximal inhibitory concentration (IC50) in experiment [1] turned out to be 27.9 µM.

Regarding `Cc1ccc2c(NC(=O)C(=O)Nc3ccccc3)c(C(=O)c3ccccc3)[nH]c2c1`, in experiment [1], the IC50 was found to be 55.2 µM.

In the case of `O=C(Nc1ccccc1)C(=O)Nc1c[nH]c2ccccc12`, the IC50 in experiment [1] worked out at 76.7 µM.

As for `O=C(Nc1ccccc1)C(=O)Nc1c(C(=O)C2CC2)[nH]c2ccccc12`, the concentration for half-maximal inhibition (IC50) in [1] was above 100 µM.

For `O=C(Nc1ccncc1)C(=O)Nc1c(C(=O)C2CC2)[nH]c2ccccc12`, the IC50 in [1] is above 100 µM.

On to `COc1cc(NCC(=O)Nc2c(C(=O)c3ccccc3)[nH]c3cc(Cl)ccc23)cc(OC)c1OC`, for which the IC50 in experiment [1] is above 100 µM.

As for `CC(=O)c1[nH]c2ccccc2c1NC(=O)C(=O)Nc1ccncc1`, the IC50 in [1] was found to be 62.4 µM.

For the compound `CC(=O)c1[nH]c2cc(Cl)ccc2c1NC(=O)C(=O)Nc1ccncc1`, the IC50 in experiment [1] came to 69.6 µM.

On to `O=C(Nc1ccccc1)C(=O)Nc1c(C(=O)c2ccccc2)[nH]c2cc(Cl)ccc12`, for which the half-maximal inhibitory concentration (IC50) in experiment [1] was 29.2 µM.

As for `COc1cc2c(c(OC)c1OC)-c1ccc(OC)c(=O)cc1[C@@H](NC(C)=O)CC2` [COLCHICINE], the IC50 in [2] was 0.25 µM; in [1] it was 0.03 µM.

On to `O=C(CNc1ccccc1)Nc1c(C(=O)c2ccccc2)[nH]c2cc(Cl)ccc12`, for which the Activity in experiment [3] was 17.7%; in experiment [4], 64.24%; in experiment [5], 10.56%; in experiment [6] it was 14.2%; in [7] it was 14.73%; in [8] it was 0.04%. For the same compound, the Activity was 64.57% in experiment [11]; 25.2% in [13]; 0% in [14]; 0.07% in experiment [15]; “Dose-dependent effect” in experiment [16]; 20.7% in [18]. In addition, the Activity in experiment [20] was determined as 68.1%. Also, the inhibition result in [9], in experiment [17], in experiment [19] and in [21] was “Active” in each case. Further, in [10], the inhibition (usually the drop in the measured response relative to a control, in per cent) was 46%. The figures for the IC50 in experiment [12], in experiment [2] and in experiment [1] were 14.4 µM, 12 µM and 15.4 µM, respectively.

Consider `COc1ccc(C(=O)c2[nH]c3cc(Cl)ccc3c2NC(=O)CNc2ccc(C)cc2)cc1`, for which the inhibition in [10] is 29%. In addition, the IC50 in experiment [12] was 15.8 µM; in [2], 20.4 µM; in experiment [1] it was 18.3 µM.

Consider `O=C(Nc1ccncc1)C(=O)Nc1c(C(=O)c2ccco2)[nH]c2ccccc12`, for which the IC50 in experiment [1] was 56.8 µM.

On to `O=C(Nc1ccncc1)C(=O)Nc1c[nH]c2ccccc12`, for which the IC50 in [1] was above 100 µM.

For `O=C(Nc1ccncc1)C(=O)Nc1c(C(=O)c2ccco2)[nH]c2cc(Cl)ccc12`, the IC50 in experiment [1] was determined as 21.8 µM.

Take `CC(=O)c1[nH]c2cc(C)ccc2c1NC(=O)C(=O)Nc1ccncc1`: the IC50 in experiment [1] is above 100 µM.

Take `O=C(Nc1ccccc1)C(=O)Nc1c(C(=O)C2CC2)[nH]c2cc(Cl)ccc12`: the IC50 in experiment [1] was above 100 µM.

As for `Cc1ccc2c(NC(=O)C(=O)Nc3ccccc3)c(C(=O)C3CC3)[nH]c2c1`, the IC50 in experiment [1] is 82.3 µM.

`Cc1ccc(C(=O)c2[nH]c3ccccc3c2NC(=O)CNc2ccccc2C)cc1`: the IC50 in experiment [1] was found to be 31.1 µM.

Consider `COc1ccc(C(=O)c2[nH]c3cc(Cl)ccc3c2NC(=O)CNc2ccc(F)cc2)cc1`, for which the inhibition in experiment [10] was determined as 43%. Moreover, the IC50 in [12] was 21.8 µM; in experiment [2], 18.2 µM; in experiment [1], 16.7 µM.

For the compound `O=C(Nc1ccncc1)C(=O)c1cn(Cc2ccc(Cl)cc2)c2ccccc12` [INDIBULIN], the IC50 in [22] amounted to 0.115 µM.

For the compound `O=C(Nc1ccncc1)C(=O)Nc1c(C(=O)c2ccccc2)[nH]c2cc(Cl)ccc12`, the IC50 in experiment [1] is above 100 µM.

In the case of `O=C(Nc1ccccc1)C(=O)Nc1c(C(=O)c2ccccc2)[nH]c2ccccc12`, the IC50 in experiment [1] came out at 62.9 µM.

As for `O=C(Nc1ccncc1)C(=O)Nc1c(C(=O)c2ccccc2)[nH]c2ccccc12`, the IC50 in [1] is 85.3 µM.

As for `O=C(Nc1ccncc1)C(=O)Nc1c(C(=O)C2CC2)[nH]c2cc(Cl)ccc12`, in experiment [1], the 50% inhibitory concentration (IC50) is 80.7 µM.

Take `Cc1ccc2c(NC(=O)C(=O)Nc3ccncc3)c(C(=O)c3ccco3)[nH]c2c1`: the IC50 in [1] was determined as 56.9 µM.

For the compound `Cc1ccc2c(NC(=O)C(=O)Nc3ccncc3)c(C(=O)c3ccccc3)[nH]c2c1`, in [1], the IC50 was 75.1 µM.

In turn, `COc1ccc(NCC(=O)Nc2c(C(=O)c3ccc(OC)cc3)[nH]c3ccccc23)cc1` came in with an inhibition in [10] of 7%. Further, the IC50 in experiment [12] was 43.7 µM; in [2] it was 46.9 µM; in experiment [1], 16.2 µM.
